# Compounds with a hit are over-represented: about 1.9% of the library has one in this group of screens.
# RAD52 inh = RAD52 (human) annealing inhibition; P43351; recombinant RAD52 DNA annealing, FRET fluorescence; actives 0.46% (n = 360,000); inhibition, % at 18.7 µM;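 active = every replicate showing at least 50% inhibition; inconclusive = mean inhibition at least 50% but not in every replicate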
# Target sequence (P43351 whole entry, looked up): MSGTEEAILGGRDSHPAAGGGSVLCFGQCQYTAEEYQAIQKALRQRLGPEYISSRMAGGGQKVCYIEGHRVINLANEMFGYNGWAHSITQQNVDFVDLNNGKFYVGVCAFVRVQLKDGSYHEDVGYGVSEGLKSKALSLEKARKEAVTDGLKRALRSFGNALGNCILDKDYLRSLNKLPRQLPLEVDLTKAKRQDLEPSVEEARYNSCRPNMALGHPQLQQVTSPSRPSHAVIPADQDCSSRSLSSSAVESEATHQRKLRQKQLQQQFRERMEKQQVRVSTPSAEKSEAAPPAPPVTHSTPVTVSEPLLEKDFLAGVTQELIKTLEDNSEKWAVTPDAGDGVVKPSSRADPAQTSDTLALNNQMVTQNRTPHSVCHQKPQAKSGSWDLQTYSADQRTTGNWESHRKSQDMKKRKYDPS
# rRNA inh HTS = inhibitors of bacterial rRNA selective over humanized ribosomes | E. coli WT GFP vs humanized-ribosome RFP mutants, fluorescence, 24 h; active compounds read low; DMSO median 0, no signal -100 | GFP signal change (wild-type ribosome), % (no concentration beside the values) | actives 1.6% (n = 350,000) | AID 720706;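 active = significant combined selectivity score with lowered wild-type GFP, culture density cut under 30%, mutant RFP and density less affected; inactive = any of these conditions unmet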
# Cneo AK release = Cryptococcus neoformans lysis via adenylate kinase release | C. neoformans lysis, adenylate kinase release luminescence, 4 h; normalised: neutral wells 0, clomiphene wells 100 | lysis activity, % at 15 µM | actives 0.2% (n = 360,000);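 active = mean lysis activity across replicates of at least 80%, whatever share of replicates individually reach that level; inactive = mean lysis activity below 80%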
#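 Material – log-phase Cryptococcus neoformans yeast cells · Input – 5 × 10^6 yeast cells/mL · Medium – fresh YPD growth medium · Doses – single compound concentration per well · Timing – static 4 h at 37 °C with compound, 1 h detection · Detection – adenylate kinase release luminescence · Read-out – signal increase indicating cell lysis · Control set – Clomiphene as positive lysis control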
# PglD DTNB = inhibitors of Campylobacter jejuni PglD acetyltransferase; actives 0.098% (n = 360,000); AID 602405; purified PglD enzyme, DTNB colorimetric CoA detection; inhibition, % at 12.5 µM; in the data active = inhibition above about 16%, passing the limit was not always enough; inconclusive = no clear call, values can overlap the other calls
# RAD54 inh = blocks human RAD54 Holliday junction branch migration; Q92698; FAM/BHQ fluorescence; actives 0.14% (n = 360,000); inhibition, % at 10.4 µM; AID 602329;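 active = mean normalized replicate activity at least 40 and at least half of replicates scoring 40 or more; inconclusive = only one of the two criteria met; inactive = mean below 40 and under half of replicates reaching 40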;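 note: 0% = median of neutral control wells and 100% = median of positive control wells; inhibitors cause a drop in the FAM fluorescence signal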
# RAD52 DNA ctr = DNA binding artifact in RAD52 counter-screen. shares compounds with RAD52 inh. Salmon sperm DNA/acridine orange FP displacement. AC50, µM. actives 8% (n = 1,000);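 active = fitted half-maximal concentration for signal loss at or below twice the highest dose tested, in every separate run, actives reach about 64 µM in these data; inconclusive = runs disagree, or flat partial signal loss, or poor fit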
# Starred values were filed as active, the others as inactive; i = inactive; ? = inconclusive; nt = no result given.
SMILES,RAD52 inh,rRNA inh HTS,Cneo AK release,PglD DTNB,RAD54 inh,RAD52 DNA ctr
CC(C)N(C(=S)NC1CC2CCC1C2)c1ccccc1 (stereo not given),-2,9,0,-7,-3,nt
CCCCCCCCCCCCCCCC[n+]1cccc(C(=O)N(CC)CC)c1,88*,-64,-23,-3,40,i
Cc1cccc2nc(-c3ccccc3)c(-c3ccc(CN4CCC(c5nc6ccccc6[nH]5)CC4)cc3)nc12,60*,-14,nt,nt,nt,i
Cc1cc(O)c(-c2cc(C(=O)Nc3cccnc3)[nH]n2)cc1C,-13,2,1,9,-1,nt
CCC(C)(C)c1ccc(OCCCC[n+]2cccc(C)c2C)c(C(C)(C)CC)c1,66*,nt,1,1,36,i
COc1ccc(CN(C)C[C@H]2Oc3ccc(NC(=O)Nc4ccc(F)cc4)cc3CC(=O)N([C@@H](C)CO)C[C@H]2C)cc1,-23,nt,1,1,-1,nt
O=C(O)[C@@H]1[C@@H](CO)[C@@H]2Cn3c(ccc(-c4ccc(F)cc4)c3=O)[C@@H]2N1C(=O)Nc1ccccc1,nt,1,nt,nt,nt,nt
CC(=O)OC1C([N+]2(C)CCCCC2)C[C@H]2C3CC[C@H]4C[C@H](OC(C)=O)C([N+]5(C)CCCCC5)CC4(C)[C@H]3CCC12C (stereo not given in full),50*,-7,-1,-3,-13,i
COc1cccc2sc(N(CCCN(C)C)C(=O)c3ccc(S(=O)(=O)N4CCc5ccccc5C4)cc3)nc12,70*,-57,1,4,17,i
COc1ccc(CCNc2nc3ccccc3n3nnnc23)cc1OC,-137,9,-1,1,-13,nt
CCN(CC)CCC(=O)Nc1cccc2c1C(=O)c1ccccc1C2=O,78*,-47,-1,-5,95*,9µM*
C[C@H]1CN([C@@H](C)CO)C(=O)c2cccc(NC(=O)Nc3ccccc3)c2O[C@@H]1CN(C)S(=O)(=O)c1ccc(Cl)cc1,10,-3,-3,-1,-18,nt
COc1ccccc1C1c2ccc3ccccc3c2Oc2ncn(CCN(C)C)c(=N)c21 (stereo not given),60*,-58,4,5,13,i
C[C@H](CO)N1C[C@H](C)[C@@H](CN(C)C(=O)Cc2cccnc2)Oc2cc(C3=CCCCC3)ccc2S1(=O)=O,8,-5,-3,3,-1,nt
NS(=O)(=O)c1ccc(NC(=O)Cc2cccs2)cc1,8,4,0,6,-5,nt
CN(C)CCCn1c(SCC(=O)N2c3ccccc3Sc3ccccc32)nc2ccccc2c1=O,69*,6,8,-6,6,i
CC(C)Sc1oc(-c2ccco2)nc1S(=O)(=O)c1ccc(F)cc1,nt,nt,1,5,-14,nt
CCOCCCn1c(C)nc2c[n+](CC(=O)c3ccc4ccccc4c3)cc(Br)c21,64*,-10,1,-5,37,i
CO[C@H]1CN(C)C(=O)c2cc(NS(C)(=O)=O)ccc2OC[C@H](C)N(Cc2cccnc2)C[C@H]1C,nt,-1,nt,nt,nt,nt
CN=C(C[N+](=O)[O-])NCCSCc1ccc(CN(C)C)o1,57*,nt,0,-5,-18,i
CN(C)C=Nc1ccc2nc3c(cc2c1)[nH]c1ccccc13,96*,-8,nt,nt,nt,23µM*
COc1ccc2c3c(n(C)c2c1)[C@H](CO)N(C(=O)c1ccc(F)cc1)CC31CN(C(C)=O)C1,nt,0,nt,nt,nt,nt
Fc1ccc2nc(C3CCN(Cc4nc(CC5CC5)no4)CC3)[nH]c2c1,-14,-4,nt,nt,nt,nt
COc1cc2c(cc1OC)CN1CCc3cc(OC)c(OC)cc3C1C2 (stereo not given),74*,nt,-1,-6,84*,i
COc1ccc(S(=O)(=O)Nc2ccc3c(c2)C(=O)N([C@@H](C)CO)C[C@H](C)[C@@H](CN(C)C(=O)Nc2ccc4c(c2)OCO4)OCCCC[C@H](C)O3)cc1,-3,-2,56,1,-2,nt
SMILES,RAD52 inh,rRNA inh HTS,Cneo AK release,PglD DTNB,RAD54 inh,RAD52 DNA ctr
Cc1nc2ccccc2c(=O)n1/N=C/c1ccccc1,nt,nt,0,-3,3,nt
COc1ccc(-c2[nH]ncc2CN2CCCCCCC2)c(OC)c1,76*,-3,nt,nt,nt,i
CN(C)CCCNC(=O)c1ccc(-c2cc(O)c3ncccc3c2)cc1,101*,-40,1,-1,38,i
COc1ccc2nc(NC3=NC(c4ccccc4)CC(=O)N3)nc(C)c2c1 (stereo not given),72*,72,nt,nt,nt,i
CO[C@H]1CN(C)C(=O)c2cc(NS(=O)(=O)c3ccccc3F)ccc2OC[C@H](C)NC[C@H]1C,-8,3,-1,0,-3,nt
Cc1nc(Nc2nc(-c3ccccc3)cc(=O)[nH]2)nc2ccccc12,95*,58,-3,9,13,i
CCCCCc1cc(=O)oc2c(C(CCN3CCCC3)c3cc(OC)c(OC)c(OC)c3)c(OC)cc(OC)c12 (stereo not given),59*,7,24,2,7,i
CNC[C@@H]1Oc2c(NS(=O)(=O)c3cccs3)cccc2C(=O)N([C@H](C)CO)C[C@@H]1C,-27,3,7,9,-7,nt
O=C(C[C@@H]1C=C[C@@H](NC(=O)CC2CC2)[C@@H](CO)O1)NCc1ccc(-c2ccccc2)cc1,3,2,0,-3,7,nt
Cc1cccc2nc(-c3ccccc3)c(-c3ccc(CN4CCC(n5cc(-c6ccccc6)[nH]c5=O)CC4)cc3)nc12,62*,nt,nt,nt,nt,i
CC(C)CC#Cc1ccc([C@H]2[C@@H](CO)N3CCCCN(C(=O)c4ccc5c(c4)OCO5)C[C@H]23)cc1,23,-56,0,0,-12,nt
COc1ccc(/C=N/Nc2cc(N3CCCC3)nc(N3CCCC3)n2)cc1,73*,-18,6,-5,7,i
CCOc1ccc2nc(N(CCCN(C)C)C(=O)c3ccc(S(=O)(=O)N4CCc5ccccc5C4)cc3)sc2c1,59*,-22,3,0,-2,i
CNC[C@@H]1Oc2c(NC(=O)Nc3ccc(F)cc3)cccc2C(=O)N([C@H](C)CO)C[C@H]1C,-19,0,-3,1,6,nt
c1cncc(-c2nc(NCCCN3CCOCC3)c3c4c(sc3n2)CCC4)c1,62*,-32,nt,nt,nt,i
CO[C@@H]1CN(C)C(=O)c2ccc(NS(=O)(=O)c3ccccc3C)cc2OC[C@H](C)N(C)C[C@H]1C,-2,5,0,-1,4,nt
COc1ccccc1S(=O)(=O)N1C[C@@H]2N[C@H](C1)C2c1ccc(-c2cccc(F)c2)cc1 (stereo not given in full),11,-60,nt,nt,nt,nt
C[n+]1ccc(/C=C/c2ccccc2O)c2ccccc21,54*,-8,nt,nt,nt,46µM*
CN(C)CCCNc1nc2cc(-c3cnn(C)c3)sc2c(=O)n1C,59*,5,2,2,35,i
CCN(CC)CCNC(=O)C(=O)Nc1cc2c3c(c1)CC(=O)N3CCC2,55*,14,-1,2,-5,i
CC(=O)Nc1ccc2c(c1)C(=O)N(C)[C@@H]1CC[C@H](CC(=O)NCc3ccc4c(c3)OCO4)O[C@@H]1CO2,nt,-1,2,-4,-8,nt
Cc1c(C)n(Cc2ccccc2)c2ccc(C(=O)OCCN(C)C)cc12,66*,-39,0,6,31,i

# Compound activity deposited in PubChem BioAssay by Broad Institute.
